From PubChem BioAssay come the findings set out here.

Active and inactive are the calls of the source.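 How the source made its calls, unless noted: active means inhibition above 20% together with a positive visual image hit; inconclusive means visual image hit but inhibition not above 20%; inactive means no visual image hit.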

The nature of experiment [1]: inhibitors of TNFa-induced NFkB p65 translocation, primary screen, imaging, HUVEC, MLSMR starter and 10KST1 sets (AID 438).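 Further: compound added about 3h40 before a 20 min TNFalpha stimulation.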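 On inhibition: signal is the nuclear over cytoplasmic p65 intensity ratio per well.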 To be noted: HUVEC TNFa-induced p65 nuclear translocation; cell count: measured here: nuclei count (cytotoxicity indicator), at 2.08 µM; inhibition: at 2 µM, stronger effect = higher value, 0% TNFa-plus-vehicle, 100% no-TNFa wells.
Experiment [2] is described as follows: endothelial E-selectin expression blockers – imaging, HUVEC, immunofluorescence, MLSMR starter and 10KST1 sets, primary screen (AID 487;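 active means visually confirmed hit in the image check and inhibition above 20%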;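 on inhibition: signal is fraction of cell area covered by stained E-selectin grains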;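 on nuclei count: 100% = median nuclei count of all wells on the same plate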). To be noted: HUVEC TNFalpha-induced E-selectin immunofluorescence imaging, at 2 µM; inhibition: stronger effect = higher value; nuclei count: measured here: cell number, toxicity.
Experiment [3] in a line: Primary imaging screen for DUSP6 inhibitors that restore phospho-Erk in transfected HeLa cells, chemical complementation (AID 609;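 active means compounds giving at least 50% inhibition in the cell-based MKP-3 phosphatase rescue imaging test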;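 on inhibition: phospho-Erk level distribution per well compared with pooled transfected vehicle control wells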). The following applies: HeLa MKP-3 transfected, phospho-Erk imaging KS statistic, at 10 µM, cells stimulated with TPA for 15 min.
Experiment [4] addresses Dual specificity protein phosphatase 6 (Homo sapiens) (UniProt Q16828). The description is as above. To be noted: HeLa MKP-3 transfected, phospho-Erk imaging KS statistic; at 10 µM; stronger effect = higher value; cells stimulated with TPA for 15 min.
In experiment [5] the target is Voltage-gated potassium channel subunit beta-2 (Rattus norvegicus) (UniProt P62483). The experiment can be described thus: inhibitors of rat Kvbeta2 reductase activity – biochemical, NADPH fluorescence, primary screen (AID 622;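 active means fluorescence slope higher than the sample average by over 3 SD, cut at about -0.22 in these data, passing the limit was not always enough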;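 further: slope of raw intensity against log time taken from 70 to 1610 s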). To be noted: recombinant KvBeta, 4-cyanobenzaldehyde reduction, at 10 µM, stronger effect = higher value.
Experiment [6] has the same target. Description: enhancers of rat Kvbeta2 NADPH turnover – biochemical, NADPH fluorescence, primary screen (AID 623;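 active means NADPH fluorescence slope more negative than the mean of all samples by about 3 SD, 99.7% confidence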;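 further: fluorescence intensity change per second fitted from 20 to 320 s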). The following applies: Recombinant KvBeta, NADPH fluorescence decrease slope, 10 min; at 10 µM; stronger effect = lower value.
In experiment [7] the target is Muscarinic acetylcholine receptor M4 (Homo sapiens) (UniProt P08173). Description: M4-linked GIRK flux change, two-sided – cell-based, HEK293 M4/GIRK, thallium flux, BTC-AM, M4 allosteric agonist project, primary screen (AID 625;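 active means fluorescence slope after compound addition differing from the mean of all tested samples at 99.7% confidence, mostly higher but some lower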;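 further: thallium influx through GIRK channels coupled to M4 in HEK293 cells with BTC-AM dye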). To be noted: at 10 µM, actives lie on both sides. The method in brief:
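System: HEK293 cells with M4 receptor and GIRK channels | Incubation: Cells overnight at 37 °C, BTC-AM loading 1 h, reads 2 min total | Technique: Kinetic BTC-AM fluorescence sampled at 1 Hz, 10 s pre-addition baseline | Measure: Post-addition slope, 15–24 s, of baseline-normalized fluorescence | Control set: Carbachol positive, DMSO negative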

Experiment [8] in a line: inhibitors of larval lipid processing in zebrafish, primary screen, whole organism, PED6 fluorescence, gall bladder and intestine (AID 686;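 active means a full or partial loss of lipid-probe fluorescence in the fish gall bladder, intestine or both, judged by eye; inactive means no fluorescence loss, or compound toxic to the fish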;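 further: larvae 5 to 7 days old with five fish per well; signal comes from phospholipase A2 cleavage of quenched PED6 carried via bile; overnight exposure to compound and PED6 before scoring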). The following applies: Zebrafish larvae PED6 lipid processing, fluorescence scoring; screened at 20 µM (by protocol). The method in brief:
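Test system – live zebrafish larvae aged 5-7 days, whole organism · Buffer or medium – E3 fish medium · Reagent – quenched phospholipase substrate PED6, 100 nM final, ingested by larvae · Doses – 20 µM single dose · Incubation – overnight compound and PED6 incubation · Technique – visual fluorescence microscopy scoring of gall bladder, gut · Read-out basis – visual per-well fluorescence inhibition score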

Experiment [9] can be described thus: loss of swimming-algae plug formation – whole organism, Chlamydomonas reinhardtii, WT vs cilia-less mutant, absorbance, 96-well, primary screen (AID 463189;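 active means inhibition at or above 50% relative to wild type and mutant plate controls; inactive means inhibition below 50%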;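 further: 0% = wild type cc124 cells in DMSO and 100% = ciliumless bld1 mutant cells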). To be noted: Chlamydomonas reinhardtii gravitaxis, OD600 absorbance, 2 days; at 10 µM; stronger effect = higher value.
The mark [10] stands for this setting: measured here: cell density z-score.
Where [11] appears, read: measured here: nuclear c-Myc green intensity z-score.
Setting [12] is: measured here: nuclear pErk red intensity z-score, stronger effect = higher value.

Chain of Muscarinic acetylcholine receptor M4 (Homo sapiens) (P08173 whole entry, looked up): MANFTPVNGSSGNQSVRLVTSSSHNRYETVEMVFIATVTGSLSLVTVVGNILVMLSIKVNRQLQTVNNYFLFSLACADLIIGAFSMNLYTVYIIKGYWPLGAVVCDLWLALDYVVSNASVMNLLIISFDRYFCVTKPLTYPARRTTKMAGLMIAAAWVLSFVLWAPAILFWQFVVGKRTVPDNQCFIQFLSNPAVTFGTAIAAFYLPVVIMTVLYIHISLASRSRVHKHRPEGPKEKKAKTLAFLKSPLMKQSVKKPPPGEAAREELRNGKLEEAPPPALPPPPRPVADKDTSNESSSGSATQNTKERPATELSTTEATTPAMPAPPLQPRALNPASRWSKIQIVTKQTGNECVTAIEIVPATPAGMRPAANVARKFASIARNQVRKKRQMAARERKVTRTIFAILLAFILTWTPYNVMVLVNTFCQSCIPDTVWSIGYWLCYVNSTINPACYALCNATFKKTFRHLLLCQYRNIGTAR
Chain of Voltage-gated potassium channel subunit beta-2 (Rattus norvegicus) (P62483 whole entry, looked up): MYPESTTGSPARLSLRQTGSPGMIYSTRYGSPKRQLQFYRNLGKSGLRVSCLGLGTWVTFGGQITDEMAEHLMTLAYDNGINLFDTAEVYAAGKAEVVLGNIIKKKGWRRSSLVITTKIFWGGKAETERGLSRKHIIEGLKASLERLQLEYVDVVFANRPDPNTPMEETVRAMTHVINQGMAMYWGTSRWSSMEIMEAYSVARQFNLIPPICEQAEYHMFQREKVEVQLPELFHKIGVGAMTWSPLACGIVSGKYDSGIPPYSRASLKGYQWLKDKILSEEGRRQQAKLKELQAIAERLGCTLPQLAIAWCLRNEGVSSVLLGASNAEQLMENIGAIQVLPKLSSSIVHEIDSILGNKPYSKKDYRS
Chain of Dual specificity protein phosphatase 6 (Homo sapiens) (Q16828 whole entry, looked up): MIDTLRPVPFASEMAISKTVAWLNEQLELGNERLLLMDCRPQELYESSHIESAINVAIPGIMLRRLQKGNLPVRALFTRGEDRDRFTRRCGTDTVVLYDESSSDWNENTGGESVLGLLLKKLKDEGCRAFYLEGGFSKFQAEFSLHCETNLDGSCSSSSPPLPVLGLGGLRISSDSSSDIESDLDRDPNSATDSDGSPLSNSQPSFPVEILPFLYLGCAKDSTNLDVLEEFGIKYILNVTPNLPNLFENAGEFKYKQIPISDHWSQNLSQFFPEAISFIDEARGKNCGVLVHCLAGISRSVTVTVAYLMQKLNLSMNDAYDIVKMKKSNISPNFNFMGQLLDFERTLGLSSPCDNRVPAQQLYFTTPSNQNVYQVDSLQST

One may read the inhibition as the drop in the measured response relative to a control, in per cent. With `Cc1nc(NCCCO)c(C#N)c2c1COC(C)(C)C2`, in experiment [1], the cell count came to 588. Besides, the inhibition in [1] was -3.1% (inactive); in experiment [2], -70% (inactive); in [4], 12.8% (inactive); in experiment [9], 24% (inactive). The molecule also yielded a nuclei count in [2] of 142%. For the same molecule, the z-score in [3] (setting [10]) was -0.306; in experiment [3] (setting [11]) it was -0.435; in [3] (setting [12]), -0.462. Also, the fluorescence slope in experiment [5] was -0.432 (inactive); in experiment [7], 0.00443 (inactive). Further, the NADPH fluorescence slope in experiment [6] is -9.1e-05 (inactive). Besides, the molecule was classed as inactive in experiment [8].

Regarding `Cc1ccc(C2CC(c3cccs3)n3nc(N)nc3N2)cc1` (stereo unspecified), the cell count in experiment [1] was found to be 390. Besides, the inhibition in [1] was -2% (inactive); in experiment [2], -110% (inactive); in experiment [4], 3.56% (inactive); in [9], 31.5% (inactive). Besides, the nuclei count in experiment [2] stood at 149%. Moreover, the z-score in experiment [3] (setting [10]) is -0.677; in [3] (setting [11]), 0.494; in experiment [3] (setting [12]), -0.466. The fluorescence slope in experiment [5] was -0.429 (inactive); in [7], 0.00581 (inactive). Also, the NADPH fluorescence slope in experiment [6] was -0.000111 (inactive). For the same molecule, in [8], the call was inactive.

For `CC(=O)CCn1c(=O)n(CCC(C)=O)c(=O)n(CCC(C)=O)c1=O`, in [1], the cell count turned out to be 352. For the same molecule, the inhibition was -1.6% (inactive) in [1], -7% (inactive) in experiment [2], 5.42% (inactive) in [4] and -14.3% (inactive) in [9]. Besides, the nuclei count in experiment [2] was determined as 97.7%. The z-score is -1.19 in experiment [3] (setting [10]), 2.07 in [3] (setting [11]) and -0.0971 in experiment [3] (setting [12]). Further, the fluorescence slope in experiment [5] was -0.512 (inactive); in experiment [7], 0.00631 (inactive). In experiment [6], the NADPH fluorescence slope was -4.3e-05 (inactive). The molecule was called inactive in experiment [8].

For the molecule `CCOC(=O)C1=C(C)OC(N)=C(C#N)C1c1cc2ccccc2nc1N1CCCCC1` (stereo unspecified), the cell count in [1] was 619. Besides, the inhibition in experiment [1] was -8.2% (inactive); in [2], -33.5% (inactive); in [4] it was -14.6% (inactive); in [9], 37.2% (inactive). This molecule also displayed a nuclei count in experiment [2] of 181%. In addition, the z-score is -0.314 in experiment [3] (setting [10]), 0.189 in experiment [3] (setting [11]) and 0.368 in experiment [3] (setting [12]). For the same molecule, the values for the fluorescence slope in [5] and in experiment [7] were -0.315 (inactive) and 0.00507 (inactive), respectively. Moreover, the NADPH fluorescence slope in experiment [6] is -8.1e-06 (inactive). Also, the result in experiment [8] was inactive.

For `C=C(C)Cn1c(-c2ccc(OC)cc2)nc2ccccc21`, in [1], the cell count was 377. Besides, the inhibition in experiment [1] was 0.8% (inactive); in experiment [2] it was -113% (inactive); in experiment [4], -6.86% (inactive); in experiment [9] it was 25.6% (inactive). Besides, in experiment [2], the nuclei count stood at 157%. In addition, the z-score is -0.296 in experiment [3] (setting [10]), -0.903 in experiment [3] (setting [11]) and 0.627 in experiment [3] (setting [12]). In addition, the fluorescence slope in experiment [5] was -0.461 (inactive); in experiment [7] it was 0.00384 (inactive). Further, the NADPH fluorescence slope in [6] is -0.000111 (inactive). Further, the outcome in experiment [8] was “inactive; toxic”.

Regarding `CCC(=O)Nc1nc2ccccc2n1CCN(C)C`, the cell count in [1] stood at 551. For the same molecule, the inhibition was 4.1% (inactive) in experiment [1], -371% (inactive) in experiment [2], -1.98% (inactive) in experiment [4] and -5.07% (inactive) in experiment [9]. The molecule also displayed a nuclei count in experiment [2] of 131%. In addition, the figures for the z-score in experiment [3] (setting [10]), in experiment [3] (setting [11]) and in experiment [3] (setting [12]) were 0.711, 0.524 and -0.675, respectively. Also, the fluorescence slope was -0.436 (inactive) in [5] and 0.00568 (inactive) in experiment [7]. For the same molecule, in [6], the NADPH fluorescence slope was -1.7e-05 (inactive). Also, in [8], the call was inactive.

`CN1C(=O)C2(c3ccccc31)C1CCCC=C1C(C#N)=C(N)C2(C#N)C#N` (stereo unspecified): the cell count in [1] came to 391. In addition, the inhibition in experiment [1] is -7% (inactive); in [2], -160% (inactive); in experiment [4], 29.4% (inactive); in experiment [9], 4.14% (inactive). Moreover, in experiment [2], the nuclei count is 143%. Also, the z-score in experiment [3] (setting [10]) was -0.865; in [3] (setting [11]), 0.905; in experiment [3] (setting [12]), -0.897. The values for the fluorescence slope in experiment [5] and in [7] were -0.472 (inactive) and 0.00434 (inactive), respectively. Further, the NADPH fluorescence slope in experiment [6] is -1.9e-05 (inactive). The molecule was called inactive in experiment [8].
